pIC50: −log10 of the molar value.
How the values were obtained:
[1] = Hydrolysis was studied in 0.02 M phosphate buffer containing 80% human plasma (pH 7.4) at 37 degree celsius.; type: ADME, cell-free
In short: (§1)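 Initial compound concentration was (2–3) × 10^-5 M, held at 37 °C. Samples taken over time were deproteinized with EtOH and centrifuged 3–5 min. Supernatant was analyzed by RP-HPLC at 220 nm; half-life was derived from residual compound over time.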

[2] = The apparent partition coefficient(D) in n-octanol-0.05 M phosphate buffer (pH 7.4) at 21 degree celsius.; type: physicochemical
In short: (§2)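 Organic and aqueous phases were mutually saturated at 21 °C. Compound was dissolved in the aqueous buffer at (2–3) × 10^-5 M and shaken 10–15 min to equilibrium. Phases were separated by centrifugation for 3–5 min. Aqueous concentration before and after distribution was measured by HPLC, and D was reported as log D.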

[3] = Hydrolysis was studied in 0.02 M aqueous phosphate buffer (pH 7.4) at 37 degree celsius.; type: ADME
In short: (§3)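 Prodrug stock in MeCN–H2O was added to prewarmed buffer, giving (2–3) × 10^-5 M final. Tubes were held at 37 ± 0.2 °C and sampled over time for RP-HPLC at 220 nm, quantified by peak area against standards. Pseudo-first-order rate constants came from slopes of log residual prodrug versus time, expressed as t1/2.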

[4] = The apparent partition coefficient(D) in cyclohexane-0.05 M phosphate buffer (pH 7.4) at 21 degree celsius.; type: physicochemical; in short: as §2
Mus musculus [5] = species: Mus musculus; test: Effect on glial GABA(1 uM) uptake was measured using astrocytes cultured from cerebral cortices of new born mice.; type: functional, organism-based
Rattus norvegicus = species: Rattus norvegicus; test: Inhibition of GABA uptake into crude synaptosomes prepared from adult rat brain; type: functional
In short: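 Crude synaptosomes from adult rat brain were preincubated with inhibitor for 10 min at 20 °C. Uptake was then run at 0.05 μM GABA.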

Mus musculus [6] = species: Mus musculus; test: Effect on neuronal GABA(1 uM) uptake was measured using neurons cultured from cerebral cortices of 15-day-old mouse embryos.; type: functional, organism-based
[7] = Hydrolysis was studied in 0.02 M phosphate buffer containing 80% human plasma (pH 7.4) at 37 degree celsius; stable; type: ADME, cell-free; in short: as §1
[8] = Hydrolysis was studied in 0.02 M aqueous phosphate buffer (pH 7.4) at 37 degree celsius; stable; type: ADME; in short: as §3

SMILES	pIC50 (Mus musculus [5])	pIC50 (Rattus norvegicus)	pIC50 (Mus musculus [6])	further results
CNC1CCCc2onc(OCOC(=O)C(C)(C)C)c21 (stereo not drawn)				half-life [1]: 0.25 h; logD [2]: 0.65; half-life [3]: 75 h; logD [4]: -0.17
Oc1noc2c1C(N1CCCC1)CCC2 (stereo not drawn)	< 3.30	3.70	< 3.00	
Oc1noc2c1CNCC2	3.57	3.79	3.28	
CN[C@H]1CCCc2onc(O)c21		< 3.52		
N[C@H]1CCCc2onc(O)c21		< 3.52		
CNC1CCCc2snc(O)c21 (stereo not drawn)	< 3.30	3.62	< 3.00	
CNC1CCCc2on(COC(=O)C(C)(C)C)c(=O)c21 (stereo not drawn)				half-life [1]: 0.117 h; logD [2]: 0.05; half-life [3]: 267 h; logD [4]: -1.4
CN(C)C1CCCc2onc(O)c21 (stereo not drawn)	< 3.30	3.54	< 3.00	
NC1CCCc2onc(O)c21 (stereo not drawn)	3.68	3.74	3.05	
NC1CCCc2snc(O)c21 (stereo not drawn)	< 3.30	3.54	< 3.00	

Further compounds by rising pIC50 (Rattus norvegicus), results first:

pIC50 (Mus musculus [5])	pIC50 (Rattus norvegicus)	SMILES	pIC50 (Mus musculus [6])	further results
< 3.30	3.76	OCCNC1CCCc2onc(O)c21 (stereo not drawn)	< 3.00	
< 3.30	3.90	CC(=O)OCCNC1CCCc2onc(O)c21 (stereo not drawn)	< 3.00	
3.55	3.93	N[C@@H]1CCCc2onc(O)c21	3.17	
3.56	3.98	CCNC1CCCc2onc(O)c21 (stereo not drawn)	3.41	
< 3.30	4.01	C=CCNC1CCCc2onc(O)c21 (stereo not drawn)	< 3.00	
4.55	4.20	CNC1CCCc2onc(O)c21 (stereo not drawn)	3.37	logD [2]: -2.3; T1/2 [7]: stable; T1/2 [8]: stable
4.22	4.41	CN[C@@H]1CCCc2onc(O)c21	3.29	
4.54	4.92	O=C(O)C1=CCCNC1 [GUVACINE]	4.49	
4.80	5.30	O=C(O)[C@@H]1CCCNC1 [(R)-NIPECOTIC ACID]	4.92	

Source: ChEMBL document CHEMBL1132551, “Selective inhibitors of glial GABA uptake: synthesis, absolute stereochemistry, and pharmacology of the enantiomers of 3-hydroxy-4-amino-4,5,6,7-tetrahydro-1,2-benzisoxazole (exo-THPO) and analogues” (J Med Chem, 1999)
